TRPC6 inhibitor = mouse TRPC6 channel inhibition; Q61143; HEK293-TRPC6, membrane potential dye, ACh-evoked depolarization; stronger effect = lower value; B-score at 10 µM; 310,000 tested, 1.1% active; AID 2553;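 active means B-score under library mean minus 3 SD, initial fluorescence not abnormally high, positive integrated signal ratio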;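 further: B-score derived from integrated fluorescence ratio over the kinetic read; more negative B-score means stronger inhibition of depolarization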
TRPC4 potent = allosterically enhances the mouse TRPC4 cation channel; Q9QUQ5; AID 2227; HEK293 TRPC4beta/mu-opioid, DAMGO EC20, Fluo-4 Ca2+ flux; stronger effect = higher value; 310,000 tested, 0.42% active; B-score at 10 µM;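 active means B-score of calcium response area above 5 SD of library B-scores, with initial fluorescence ratio within 5 SD of library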;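 further: B-score of integrated fluorescence ratio over time as area under calcium response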
TRPC4 act = activators of mouse TRPC4 channel; B-score at 10 µM; Q9QUQ5; 310,000 tested, 0.49% active; HEK293 TRPC4beta/mu-opioid, Fluo4 calcium fluorescence; stronger effect = higher value;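 active means B-score above 5 SD of library B-scores, and initial fluorescence ratio not above library mean plus 5 SD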;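 further: positive B-score marks a calcium rise read as TRPC4 activation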
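System – HEK293 cells stably co-expressing mouse TRPC4beta and mu-opioid receptor · Signal – Fluo4 calcium-sensitive dye fluorescence, kinetic, 1 Hz baseline · Benchmarks – buffer (low) and maximal DAMGO (high) · Read-out – B score of integrated fluorescence ratio per well · Incubation – dye loading 45 min room temperature, 110 s kinetic read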
TRPC6 act = mouse TRPC6 channel activation; Q61143; B-score at 10 µM; 310,000 tested, 0.13% active; HEK293-TRPC6 membrane potential dye fluorescence; stronger effect = higher value;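 active means B-score of the integrated fluorescence ratio above library mean plus 3 SD, and starting fluorescence ratio within library mean plus 5 SD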;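 further: higher score means more depolarization so channel activation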
TRPC4 inh = TRPC4 (mouse) channel inhibition. B-score at 10 µM. 300,000 tested, 0.39% active. Q9QUQ5. AID 2247. HEK293 TRPC4beta/mu-opioid, DAMGO-evoked Fluo4 calcium flux; stronger effect = lower value;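 active means B-score over 3 SD under the library average, no early fluorescence shift, positive overall ratio signal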
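Signal: kinetic Fluo4 fluorescence imaging of calcium influx. Material: stable TRPC4beta/mu-opioid receptor HEK293 cells. Probe or stimulus: DAMGO in two steps, submaximal then maximal.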
TRPC4 sel inh 2 = second selectivity test of TRPC6 inhibitors: effect on mouse TRPC4; HEK293 TRPC4/MOR, membrane potential dye fluorescence; channel activated by saturating DAMGO dose; inhibition, % at 10 µM; shares compounds with TRPC6 inhibitor; AID 2776; 920 tested, 42% active;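 active means compounds whose fluorescence signal differed from control wells by over 3 SD, either direction, in both duplicate plates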
TRPC4 spec = selectivity of TRPC6 inhibitors: effect on mouse TRPC4 | activity change, negative = inhibition, % at 10 µM | HEK293 TRPC4/mu-opioid, membrane potential fluorescence | 920 tested, 61% active | shares compounds with TRPC6 inhibitor;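 active means rise or fall in signal beyond 3 SD of buffer-only wells in both replicate plates, either sign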;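 further: integrated kinetic ratio of fluorescence range over baseline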
HEK293 MPD ctr 2-1 = second check of TRPC6 inhibitor effects in parental HEK293 cells. shares compounds with TRPC6 inhibitor. parental HEK293 membrane potential dye fluorescence; maximal acetylcholine challenge after compound addition. signal change vs control, % at 10 µM. 920 tested, 31% active. AID 2779;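 active means membrane potential signal moving either way by over 3 SD of the maximum-effect control, in both duplicate plates, meaning non-specific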
HEK293 MPD ctr-1 = parental HEK293 nonspecific activity of TRPC6 inhibitors; shares compounds with TRPC6 inhibitor; parental HEK293 membrane potential dye fluorescence; membrane potential signal change, % at 10 µM; 920 tested, 60% active; AID 2780;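 active means membrane potential signal shifting up or down by more than 3 SD of buffer-only wells, on both duplicate plates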
HEK293 MPD ctr-2 = checks TRPC6 modulator effects in parental HEK293 cells. shares compounds with TRPC6 inhibitor. membrane potential dye fluorescence. membrane potential signal change, % at 10 µM. 2,400 tested, 51% active;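 active means membrane potential signal moves up or down beyond 5 SD from buffer-only wells, on both duplicate plates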
HEK293 MPD ctr 2-2 = second check of TRPC6 modulator effects in parental HEK293 cells; 2,400 tested, 14% active; shares compounds with TRPC6 inhibitor; membrane potential dye fluorescence; after compound, maximal acetylcholine stimulation; inhibition, % at 10 µM; AID 488926;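 active means membrane potential signal drops by more than 5 SD from the mean control signal, in both duplicate plates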;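 further: plate controls were acetylcholine ECmax control wells for no effect and buffer only wells for full effect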
TRPC4/MOR mod = selectivity of TRPC6 modulators against mouse TRPC4; shares compounds with TRPC6 inhibitor; HEK293 TRPC4/mu-opioid, membrane potential fluorescence; percent change from control (negative = decrease, positive = increase), % at 10 µM; 2,400 tested, 69% active;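 active means membrane potential signal moved up or down beyond 5 SD of buffer control wells, in both duplicate plates, actives on both sides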;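 further: plate controls were assay buffer wells for no effect and DAMGO maximal-effect wells for full effect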
TRPC4/MOR inh 2 = second selectivity test of TRPC6 modulators against mouse TRPC4. shares compounds with TRPC6 inhibitor. 2,400 tested, 55% active. HEK293 TRPC4/mu-opioid, membrane potential dye fluorescence; stimulated with maximal-effect DAMGO. inhibition, % at 10 µM;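 active means drop in membrane potential signal beyond 5 SD of the control wells in both duplicate plates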;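 further: TRPC4 counter screen for TRPC6 hits run under conditions tuned for TRPC6 not TRPC4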
TRPC6 inh conf = mouse TRPC6 inhibitor confirmation; inhibition, % at 10 µM; AID 488960; shares compounds with TRPC6 inhibitor; HEK293-TRPC6, membrane potential dye, ACh-evoked depolarization; 3,300 tested, 43% active;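 active means fluorescence ratio falls more than 5 SD below the full-stimulation control mean, in both duplicate runs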;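 further: integrated fluorescence ratio of peak minus minimum over baseline after agonist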
TRPC6 act conf = mouse TRPC6 activator confirmation; shares compounds with TRPC6 inhibitor; HEK293-TRPC6 membrane potential dye fluorescence, FDSS; 2,800 tested, 11% active; activation, % at 10 µM;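 active means ratio signal rise beyond 5 SD above unstimulated control wells' mean, seen in both duplicate runs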;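 further: plate controls were buffer EC0 wells for no effect and acetylcholine ECmax response for full effect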
* = called active by the depositor; i = inactive; / = no result shown. A selection: hits, their analogues and other compounds. The true share with any hit is near 2.3%.

SMILES | TRPC6 inhibitor | TRPC4 potent | TRPC4 act | TRPC6 act | TRPC4 inh | TRPC4 sel inh 2 | TRPC4 spec | HEK293 MPD ctr 2-1 | HEK293 MPD ctr-1 | HEK293 MPD ctr-2 | HEK293 MPD ctr 2-2 | TRPC4/MOR mod | TRPC4/MOR inh 2 | TRPC6 inh conf | TRPC6 act conf
COC(=O)c1ccc(CN2CCCC(CCC(=O)NCc3ccc(C)o3)C2)cc1 (stereo unspecified) | -7.9* | i | i | i | i | i | 0.0%* | i | 3.2%* | / | / | / | / | 56%* | i
CCOC(=O)CN1CCc2c(C)nc3c(-c4ccc(OC)c(OC)c4)cnn3c21 | i | i | i | i | i | / | / | / | / | / | / | / | / | / | /
CN1CCN(c2ccc([N+](=O)[O-])cc2C(=O)Nc2ccccc2)CC1 | -5.3* | i | i | i | i | / | / | / | / | i | i | i | i | i | i
Cc1ccc(SC[C@H](C)CN2CC[C@H](C(C)(C)C)CCC2=O)cc1 | i | i | i | i | i | / | / | / | / | / | / | / | / | / | /
COC(=O)c1ccc(S(=O)(=O)N2CCCCCC2)n1C | -5.4* | i | i | i | i | / | / | / | / | i | i | 7.5%* | i | i | i
CC(O)[C@H]1CNCCN1CCc1cc(C(F)(F)F)cc(C(F)(F)F)c1 (stereo partly specified) | i | i | i | i | i | / | / | / | / | / | / | / | / | / | /
CSc1nc(SCCN(C)C)c2c3c(sc2n1)COC(C)(C)C3 | i | i | i | i | i | / | / | / | / | / | / | / | / | / | /
Cc1cccn2c(=O)c3cc(C(=O)NCCN4CCOCC4)c(=N)n(CCN4CCOCC4)c3nc12 | -7* | i | i | i | i | 72%* | 0.8%* | -124%* | i | / | / | / | / | 66%* | i
Cc1cccc(N2CCN(C(=O)C3COc4ccccc4O3)CC2)c1C (stereo unspecified) | -5.1* | i | i | i | i | / | / | / | / | i | i | i | i | 42%* | /
COc1cccc(CNC(=O)C2CCN(S(=O)(=O)c3ccc(-n4cnnn4)cc3)CC2)c1 | i | i | i | i | i | / | / | / | / | / | / | / | / | / | /
COc1ccc(/C=C(/C(=O)c2ccc(Cl)cc2Cl)n2cncn2)cc1 | i | i | i | i | i | / | / | / | / | / | / | / | / | / | /
CC(=O)Nc1ccc(S(=O)(=O)N2CCN(c3cc(C)nc4ccccc34)CC2)cc1 | -7.8* | i | i | i | i | / | / | / | / | -267%* | i | -45%* | 70%* | 46%* | i
CCCCCCOC(=O)C(C#N)c1nc2ccccc2nc1N1CCN(CC)CC1 (stereo unspecified) | -5.3* | i | i | i | i | / | / | / | / | i | i | -29%* | 70%* | i | i
CN1CCN(c2ccc(S(=O)(=O)N3CCCCC3)cc2NC(=O)c2ccc(F)cc2F)CC1 | -9* | 16* | i | i | i | 70%* | i | 278%* | 0.3%* | / | / | / | / | i | i
COCc1ccc(CN2CCC(C(=O)Nc3cccc(-c4cccc(Cl)c4)c3)CC2)o1 | i | i | i | i | i | / | / | / | / | / | / | / | / | / | /
COc1cc2c(cc1OC)C(C)N(S(=O)(=O)c1ccc(C)cc1)CC2 (stereo unspecified) | -6.9* | i | i | i | i | i | -0.1%* | i | 1.0%* | / | / | / | / | i | /
CCCC[C@@H]1CNCCN1CCc1cccc(F)c1 | i | i | i | i | i | / | / | / | / | / | / | / | / | / | /
CCOC(=O)c1cnc2c(C)cccc2c1NCCCN1CCOCC1 | -6.8* | i | i | i | i | 58%* | i | -31%* | i | / | / | / | / | i | i
COc1ccccc1CNC(=O)C1=CCN(S(=O)(=O)c2ccc(C)cc2)CC1 | i | i | i | i | i | / | / | / | / | / | / | / | / | / | /
COc1ccc(C(C(N)=O)c2ncc(C(F)(F)F)cc2Cl)cc1OC (stereo unspecified) | i | i | i | i | i | / | / | / | / | / | / | / | / | / | /
Cc1nn(C(=O)N2CCOCC2)c(C)c1C | -5.5* | i | i | i | i | / | / | / | / | i | i | i | i | i | i
CCOC(=O)C1CCN(C(=O)c2sc3ncnc(N4CCC(C)CC4)c3c2C)CC1 | i | i | i | i | i | / | / | / | / | / | / | / | / | / | /
CCOC(=O)c1ccc(NC(=O)Oc2cc(C)c(Cl)cc2C(C)C)cc1 | -9.9* | i | i | i | i | / | / | / | / | 126%* | i | 13%* | 31%* | i | i
CCOC(=O)C(C(=O)OCC)C(C(=O)OCC)N1CCOCC1 (stereo unspecified) | i | i | i | i | i | / | / | / | / | / | / | / | / | / | /
CN(C)CCCN1c2ccccc2Sc2ccccc21 | -6.4* | i | i | i | i | / | / | / | / | i | i | i | 58%* | 44%* | i
Cc1cc(Cl)ccc1OCC(=O)NCCC(=O)O | -6.6* | i | i | i | i | i | i | i | i | / | / | / | / | i | i
NC1C2CN(c3nc4c(cc3F)c(=O)c(C(=O)O)cn4-c3ccc(F)cc3F)CC12 (stereo unspecified) | -5.6* | i | i | i | i | / | / | / | / | -274%* | i | -46%* | i | i | i
CN1CCN(c2ccc(Nc3ccnc4cc(Cl)ccc34)cc2)CC1 | -6.4* | i | i | i | i | / | / | / | / | -106%* | i | -24%* | 52%* | 46%* | i
